IDH1 R132H inh = IDH1 R132H (human) inhibition; IDH1 R132H reductase, diaphorase/resazurin fluorescence, 60 min; O75874; actives 0.18% (n = 70,000); inhibition, % at 10 µM; in the data active = inhibition above about 34%; inconclusive = no clear call, values can overlap the other calls; inactive = below about 11%
Target sequence (O75874 whole entry R132H): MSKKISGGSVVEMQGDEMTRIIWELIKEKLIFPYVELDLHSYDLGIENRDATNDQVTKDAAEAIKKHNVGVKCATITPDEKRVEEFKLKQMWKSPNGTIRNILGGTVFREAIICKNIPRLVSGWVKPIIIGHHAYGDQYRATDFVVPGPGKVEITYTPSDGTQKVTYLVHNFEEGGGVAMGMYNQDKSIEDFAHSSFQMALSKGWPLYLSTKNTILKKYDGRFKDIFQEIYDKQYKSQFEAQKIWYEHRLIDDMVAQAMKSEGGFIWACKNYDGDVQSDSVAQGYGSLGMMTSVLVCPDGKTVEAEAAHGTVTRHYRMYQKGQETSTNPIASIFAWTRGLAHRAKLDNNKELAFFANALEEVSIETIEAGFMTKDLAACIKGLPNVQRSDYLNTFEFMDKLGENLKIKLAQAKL
T cruzi growth-1 = inhibitors of T. cruzi proliferation; T. cruzi beta-gal in NIH3T3, GalScreen luminescence, 90 h; actives 5.9% (n = 77,000); inhibition, % at 8.34 µM;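 active = mean inhibition above about 93%, with at least 55% of replicates each passing it, limit read from the data, passing the limit was not always enough; inconclusive = only one of those two conditions holds; inactive = neither condition holds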
GASC1 inh = blocks human GASC-1 (KDM4C) demethylase activity. actives 0.15% (n = 96,000). Q9H3R0. inhibition, % at 12.5 µM. GST-KDM4C 2-372, H3K9me3 peptide, LANCE TR-FRET;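 active = mean replicate inhibition above about 25%, with at least 55% of replicates also reaching it, limit read from the data, passing the limit was not always enough; inconclusive = only one of those two conditions met; inactive = neither condition met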
Target sequence (Q9H3R0 2-372 limits assumed): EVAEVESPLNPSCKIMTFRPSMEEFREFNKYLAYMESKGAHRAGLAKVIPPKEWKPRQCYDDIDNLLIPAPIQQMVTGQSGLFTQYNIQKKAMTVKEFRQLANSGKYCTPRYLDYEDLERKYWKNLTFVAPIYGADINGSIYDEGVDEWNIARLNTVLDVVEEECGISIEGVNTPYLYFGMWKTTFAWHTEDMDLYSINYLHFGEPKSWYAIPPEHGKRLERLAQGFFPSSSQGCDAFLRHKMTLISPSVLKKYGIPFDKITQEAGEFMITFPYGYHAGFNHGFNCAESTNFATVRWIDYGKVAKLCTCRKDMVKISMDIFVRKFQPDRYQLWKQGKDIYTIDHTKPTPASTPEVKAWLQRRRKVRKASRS
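Material: GST-tagged GASC-1 (JMJD2C) catalytic fragment, aa 2-372 / Quantity: enzyme final amount 10 nM / Medium: HEPES buffer, pH 7.5, plus ascorbate / Doses: one test concentration per compound / Incubation: 30 min reaction, 60 min detection, RT / Measured by: LANCE TR-FRET / Read-out: inhibition from TR-FRET ratio decrease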
T cruzi growth-2 = blocks T. cruzi growth in NIH3T3 host cells. shares compounds with T cruzi growth-1. AID 651739. actives 72% (n = 5,600). T. cruzi beta-gal in NIH3T3, GalScreen luminescence, 90 h. inhibition, % at 8.35 µM;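 active = mean replicate inhibition above about 95% and at least 55% of replicates individually reaching it, limit read from the data; inconclusive = only one of the two criteria is met; inactive = neither criterion is met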
T cruzi growth-3 = blocks T. cruzi growth in NIH3T3 host cells | shares compounds with T cruzi growth-1 | T. cruzi beta-gal in NIH3T3, GalScreen luminescence, 90 h | actives 21% (n = 5,600) | inhibition, % at 2.09 µM;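 active = mean inhibition above about 95%, with at least 55% of replicates also reaching it, limit read from the data; inconclusive = meets just one of the two conditions; inactive = meets neither condition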
3T3 cytotox = kills mouse NIH/3T3 fibroblasts; actives 14% (n = 5,600); shares compounds with T cruzi growth-1; NIH/3T3 viability, CellTiter-Glo ATP luminescence, 90 h; cytotoxicity (signal decrease), % at 8.35 µM;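 active = mean signal decrease across replicates above about 35% based on untreated-well scatter, with enough replicates individually passing, limit read from the data; inconclusive = no rule stated though some were filed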
NIH3T3 tox 2 = kills mouse NIH/3T3 fibroblasts. shares compounds with T cruzi growth-1. NIH/3T3 viability, CellTiter-Glo ATP luminescence, 90 h. inhibition, % at 24.9 µM. actives 56% (n = 5,600). AID 651744;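 active = mean loss of cell viability signal at or above a set limit, and enough replicates individually reaching it; inconclusive = meets only the mean limit or only the replicate share; inactive = meets neither condition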
Numbers stand for hits; 0 = inactive; ? = inconclusive; - = no result given. The entries come from a sample that favours hits as a whole.

SMILES | IDH1 R132H inh | T cruzi growth-1 | GASC1 inh | T cruzi growth-2 | T cruzi growth-3 | 3T3 cytotox | NIH3T3 tox 2
COc1ccccc1NC(=O)Cn1cc(C(=O)C2CCCCC2)c2ccccc21 | 0 | - | - | - | - | - | -
CO[C@H]1CC[C@@H]2CCOc3ccc(C#N)cc3C(=O)N(C)CCCC(=O)N(C)C[C@H]1O2 | - | 0 | 0 | - | - | - | -
C[C@@H]1CN([C@@H](C)CO)S(=O)(=O)c2ccc(-c3ccncc3)cc2O[C@@H]1CN(C)S(=O)(=O)c1ccccc1F | 0 | - | 0 | - | - | - | -
O=c1c(C=Nc2ccccc2)c(O)c2c(n1-c1ccccc1)CCCC2 | 0 | - | - | - | - | - | -
COc1ccc(OC(=O)N(C)C[C@H]2OCc3cn(nn3)CCCC(=O)N([C@H](C)CO)C[C@H]2C)cc1 | 0 | 0 | 0 | - | - | - | -
CC(C)CC#Cc1ccc2c(c1)O[C@@H](CN(C)S(=O)(=O)c1cccc(F)c1)[C@H](C)CN([C@@H](C)CO)S2(=O)=O | 0 | 110 | 0 | ? | 115 | 0 | 68
O=S(=O)(Cc1ccccc1)N1CCCCN2[C@H](CO)[C@@H](c3ccc(C#Cc4ccccc4)cc3)[C@@H]2C1 | - | 0 | 0 | - | - | - | -
C[C@H](CO)N1C[C@H](C)[C@H](CN(C)Cc2ccc(C(F)(F)F)cc2)Oc2c(NC(=O)Nc3ccc(C(F)(F)F)cc3)cccc2C1=O | - | 101 | 0 | ? | 0 | 0 | 75
CC(C)CC#Cc1ccc2c(c1)O[C@H](CN(C)Cc1ccncc1)[C@H](C)CN([C@@H](C)CO)S2(=O)=O | 0 | ? | 0 | 95 | 0 | 49 | 97
OC[C@H]1[C@@H](c2ccc(C#Cc3ccccc3F)cc2)[C@@H]2CN(Cc3cncnc3)CCCCN12 | - | 96 | 0 | 104 | 0 | 47 | 104
CC(C)(Oc1ccc(Cl)cc1)C(=O)Nc1cc(-c2nc3ncccc3o2)ccc1Cl | 0 | - | - | - | - | - | -
N#C[C@@H]1[C@@H](c2ccc(-c3ccncc3)cc2)[C@@H](CO)N1C(=O)Cc1ccccc1 | - | ? | 0 | 0 | 0 | 0 | 28
O=C(Cn1ccc([N+](=O)[O-])n1)N1CCOCC1 | 0 | - | - | - | - | - | -
COc1ccc(NC(=O)Nc2ccc3c(c2)C(=O)N([C@H](C)CO)C[C@@H](C)[C@@H](CN(C)S(=O)(=O)c2ccc(C)cc2)OCCCC[C@H](C)O3)cc1 | - | 0 | 0 | - | - | - | -
C[C@H](CO)N1C[C@H](C)[C@H](CN(C)C(=O)c2ccccc2)Oc2cc(C#CC3CC3)ccc2S1(=O)=O | 0 | 0 | 0 | - | - | - | -
C[C@@H]1CN([C@@H](C)CO)S(=O)(=O)c2ccc(C#CC3CC3)cc2O[C@H]1CN(C)C(=O)C1CCCCC1 | - | ? | 0 | 104.8 | 0 | 37.9 | 28.6
COc1ccc(C(=O)CSc2nnc(-c3ccccc3Cl)n2C)cc1OC | 0 | - | - | - | - | - | -
C[C@@H]1CN([C@@H](C)CO)C(=O)c2cc(C3=CCCC3)cnc2O[C@@H]1CN(C)Cc1cccc(F)c1 | 0 | ? | 0 | 110 | 0 | 0 | 0
O=C(C[C@H]1C[C@@H]2c3cc(NC(=O)NC4CCCC4)ccc3O[C@@H]2[C@@H](CO)O1)NCc1ccc(Cl)cc1 | 0 | ? | 0 | 103.2 | 0 | 0 | 0
Cc1cc(C)nc(NS(=O)(=O)c2ccc(Nc3nc(-c4ccc(F)cc4)cs3)cc2)n1 | 0 | - | - | - | - | - | -
O=C(C1CCCC1)N1CCCCN2[C@H](CO)[C@H](c3ccc(C#CC4(O)CCCC4)cc3)[C@H]2C1 | - | 104 | - | 109 | 0 | 0 | 30
CC(=O)NC[C@@H]1[C@H](c2ccccc2)[C@H](CO)N1C(=O)Cc1cccnc1 | - | ? | 0 | 0 | 0 | 0 | 0
C[C@H]1CN([C@@H](C)CO)C(=O)c2cccc(NS(C)(=O)=O)c2O[C@@H]1CN(C)S(=O)(=O)c1cccs1 | 0 | ? | 0 | 0 | 0 | 0 | 48
C[C@H](CO)N1C[C@H](C)[C@H](CN(C)Cc2ccc(-c3ccccc3)cc2)Oc2ccc(NC(=O)NC3CCCCC3)cc2C1=O | 0 | 111.0 | 0 | 104.2 | 0 | 0 | 47.0
Cc1cc(C)c(NC(=O)CSc2nnc(-c3ccc(F)cc3)n2C)c(C)c1 | 0 | - | - | - | - | - | -
SMILES | IDH1 R132H inh | T cruzi growth-1 | GASC1 inh | T cruzi growth-2 | T cruzi growth-3 | 3T3 cytotox | NIH3T3 tox 2
CN(C)CC(=O)N1CCCCN2[C@H](C1)[C@@H](c1ccc(/C=C/c3ccccc3)cc1)[C@@H]2CO | - | 0 | 0 | - | - | - | -
CCS(=O)(=O)N1CCCCN2[C@H](CO)[C@@H](c3ccc(-c4cccc(C#N)c4)cc3)[C@@H]2C1 | - | 108 | 0 | 0 | 0 | 0 | 69
Cc1ccc(OCC(=O)NC(=S)Nc2cc(-c3nc4ncccc4o3)ccc2Cl)cc1 | 0 | - | - | - | - | - | -
COc1ccccc1S(=O)(=O)N1CC[C@@H]2[C@H]1c1cc(-c3cccc(C#N)c3)ccc1N(C)[C@H]2CO | - | 106.2 | 0 | 104.8 | 0 | ? | 33.4
C[C@@H]1CCCCO[C@H](CN(C)Cc2ccc(C(F)(F)F)cc2)[C@@H](C)CN([C@H](C)CO)C(=O)c2cc(NC(=O)Nc3ccc(F)cc3)ccc2O1 | - | 0 | 0 | - | - | - | -
N#C[C@@H]1[C@H](c2ccc(-c3cncnc3)cc2)[C@@H](CO)N1C(=O)Cc1ccccc1 | - | 0 | 0 | - | - | - | -
COc1ccccc1NC(=O)N1C[C@H](O)COC[C@H]2O[C@H](CC(=O)NCCc3ccncc3)CC[C@@H]21 | - | ? | 0 | 0 | 0 | 0 | 0
CCOC(=O)c1ccc(NC(=O)CSc2nccc(=O)[nH]2)cc1 | 0 | - | - | - | - | - | -
Cc1cc(N(CC(=O)NC2CC3CCC2C3)S(C)(=O)=O)ccc1Br (stereo not given) | 0 | - | - | - | - | - | -
COc1ccccc1-c1ccccc1[C@H]1[C@H](C#N)N(C(=O)C2CC2)[C@H]1CO | - | - | 0 | - | - | - | -
COc1ccc(-c2ccc([C@@H]3[C@H](C#N)N(C(=O)C4CC4)[C@H]3CO)cc2)cc1 | - | 0 | 0 | - | - | - | -
Cc1ccc(NC(=O)CSc2ncccn2)cc1C | 0 | - | - | - | - | - | -
COC(=O)CSc1nc(-c2ccc(F)cc2)[nH]c1-c1ccc(C)cc1 | 0 | - | - | - | - | - | -
CO[C@H]1CN(C)C(=O)c2ccc(NC(=O)NC(C)C)cc2OC[C@H](C)N(S(C)(=O)=O)C[C@H]1C | - | - | 0 | - | - | - | -
O=C(Nc1nccs1)[C@H]1[C@H](CO)[C@H]2Cn3c(ccc(-c4cccnc4)c3=O)[C@H]2N1CC1CCCC1 | - | ? | 0 | 0 | 0 | 0 | 54
OC[C@@H]1[C@H](c2ccc(/C=C/c3ccccc3)cc2)[C@@H]2CN(Cc3cccnc3)CCCCN12 | - | 105.4 | 0 | 110.7 | 0 | 41.1 | 103.3
CO[C@H]1CN(C)C(=O)c2cc(NC(=O)C3CCCCC3)ccc2OC[C@H](C)N(C)C[C@@H]1C | 0 | 0 | 0 | - | - | - | -
COc1cccc(S(=O)(=O)N2CCCCN3[C@@H](CO)[C@H](c4ccc(C#CC5CC5)cc4)[C@@H]3C2)c1 | - | 107 | 0 | 109 | 0 | 0 | 105
C[C@@H]1CN([C@H](C)CO)S(=O)(=O)c2ccc(C3=CCCC3)cc2O[C@H]1CN(C)Cc1cccnc1 | 0 | 100.9 | 0 | 0 | 0 | ? | 35.6
CCc1nc(SCC(=O)N2CCCc3ccccc32)n[nH]1 | 0 | - | - | - | - | - | -
COc1ccccc1-c1ccc2c(c1)O[C@H](CN(C)C(=O)c1ccncc1)[C@@H](C)CN([C@H](C)CO)S2(=O)=O | 0 | 0 | 0 | - | - | - | -
Cc1ccc(-c2ccc3c(c2)O[C@H](CN(C)Cc2cncnc2)[C@H](C)CN([C@H](C)CO)S3(=O)=O)cc1 | 0 | - | 0 | - | - | - | -
